Assay outcomes (PubChem)
UBC13 polyUb: blocks human UBC13 polyubiquitin chain formation; TR-FRET; AID 485273; inhibition, % at 20 µM; actives 0.47% (n = 330,000); P61088; in the data active means inhibition above about 45%, passing the limit was not always enough; inconclusive means no clear call, values can overlap the other calls
Target sequence (P61088 whole entry, looked up): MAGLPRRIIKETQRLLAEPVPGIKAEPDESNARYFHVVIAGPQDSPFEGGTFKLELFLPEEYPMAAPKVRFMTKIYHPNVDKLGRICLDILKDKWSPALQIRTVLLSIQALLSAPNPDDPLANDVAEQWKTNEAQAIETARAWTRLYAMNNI
PREPL inh: human PREPL enzyme inhibition | Q4J6C6 | recombinant PREPL, fluorescence polarization activity-based probe | inhibition, % at 5.96 µM | actives 0.68% (n = 320,000); in the data active means inhibition above about 43%;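 further: 0% = enzyme with DMSO and 100% = wells lacking enzyme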
Apaf1 inhib: blocks human Apaf-1 apoptosome activity; AID 489030; inhibition, % at 20 µM; actives 0.71% (n = 330,000); O14727; reconstituted apoptosome caspase-3 activity, DEVD-Rh110 fluorescence; active means inhibition of at least 40% at 20 µM;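 further: plate controls were DMSO wells for no effect and DEVD-CHO caspase inhibitor wells for full effect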
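detection = Rh110 fluorescence intensity | test system = biochemical Apaf-1 apoptosome reconstitution | also added = cytochrome c and DEVD-Rh110 substrate | schedule = 30 min plus 50 min, RT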
UCH37 DUB inh: inhibitors of human deubiquitinating enzyme UCH37; inhibition, % (test concentration not listed); Q9Y5K5; purified proteasome/UCH37, Ub-AMC cleavage fluorescence; AID 588478; actives 0.33% (n = 330,000);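 active means mean inhibition over replicate wells above about 20%, limit read from the data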;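 further: 0% = compound-free wells with enzyme and 100% = wells lacking proteasome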
Target sequence (Q9Y5K5 whole entry, looked up): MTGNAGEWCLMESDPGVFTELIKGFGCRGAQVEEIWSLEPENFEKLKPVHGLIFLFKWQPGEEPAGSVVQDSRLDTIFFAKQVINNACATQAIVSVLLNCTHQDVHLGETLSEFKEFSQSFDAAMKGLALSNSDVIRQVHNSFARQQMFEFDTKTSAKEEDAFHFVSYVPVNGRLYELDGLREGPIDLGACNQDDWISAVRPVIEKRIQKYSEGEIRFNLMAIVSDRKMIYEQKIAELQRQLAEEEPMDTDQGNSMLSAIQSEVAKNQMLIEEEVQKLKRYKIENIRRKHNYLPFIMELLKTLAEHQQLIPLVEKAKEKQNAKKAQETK
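assay system = human UCH37 enzyme supplied as purified proteasome complex | amount = proteasome at 0.15 nM in the dispensed enzyme solution | schedule = 30 min compound-proteasome preincubation then 25 min substrate reaction, room temperature | measured by = fluorescence, ex 355 nm, em 460 nm | benchmarks = no-proteasome wells (full inhibition) and compound-free wells (no inhibition)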
Apaf-1 inh conf2: Apaf-1 inhibition, single-dose confirmed | shares compounds with Apaf1 inhib | reconstituted apoptosome, caspase-3 DEVD-Rh110 fluorescence | inhibition, % at 20 µM | actives 25% (n = 1,800) | AID 504614;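 active means mean inhibition of at least 40% at 20 µM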;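 further: plate controls were DMSO wells for no effect and DEVD-CHO caspase inhibitor control wells for full effect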
Rh110 interf inh: counter-screen for Apaf-1 inhibitors: fluorescence interference; shares compounds with Apaf1 inhib; Rh110 fluorescence interference, quenched caspase reaction; activation (fluorescence interference), % at 20 µM; 1,800 tested, under 10 active; AID 504615;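 active means signal rise of 40% or more at 20 µM, treated as a fluorescence artifact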
Apaf1 inh interf: Apaf-1 inhibitor counter-screen fluorescence artifact; shares compounds with Apaf1 inhib; fluorescence interference counterscreen, Apaf-1 assay format; IC50, µM; 460 tested, under 10 active; AID 588538; call rule not given here
Starred values were filed as active, the others as inactive. This is a sample that favours compounds with a hit; in the whole collection about 1.5% have one here.

How did CCOC(=O)C1=C(CS(=O)(=O)c2ccc(C)cc2)NC(=O)NC1c1ccc(O)c(OC)c1 (stereo not drawn) do in these assays?
UBC13 polyUb: -6; PREPL inh: 12; Apaf1 inhib: -5; UCH37 DUB inh: 2

How did COCCN(Cc1ccccc1)C(=O)C1CCN(S(=O)(=O)c2ccc3c(c2)OCCO3)CC1 do in these assays?
UBC13 polyUb: 14; PREPL inh: 10; Apaf1 inhib: 49*; UCH37 DUB inh: 3; Apaf-1 inh conf2: 33; Rh110 interf inh: 12

How did CCN1CCN(Cc2ccc(NC(=O)c3ccc(C)c(NC(=O)c4cccc(-c5cn[nH]c(=O)c5)c4)c3)cc2C(F)(F)F)CC1 do in these assays?
UBC13 polyUb: 43; PREPL inh: -2; Apaf1 inhib: 19; UCH37 DUB inh: 2

Results for CCOC(=O)C1CCN(C2=C(NS(=O)(=O)c3ccc(Br)cc3)C(=O)c3ccccc3C2=O)CC1 ?
UBC13 polyUb: -87; PREPL inh: 15; Apaf1 inhib: 68*; UCH37 DUB inh: 23*; Apaf-1 inh conf2: 33; Rh110 interf inh: -2

What do the screens show for `O=C1C=C(Nc2ccccc2)C(=O)c2ccccc21`?
UBC13 polyUb: -152; PREPL inh: 15; Apaf1 inhib: 17; UCH37 DUB inh: 6

Results for CC[C@]12c3[nH]c4ccc(Cl)cc4c3CCN1C(=O)[C@@H](CC(=O)NCC13CC4CC(CC(C4)C1)C3)C[C@@H]2C(=O)N1CCN(C(=O)c2ccco2)CC1 ?
Apaf1 inhib: 44*; UCH37 DUB inh: 3; Apaf-1 inh conf2: 18; Rh110 interf inh: 7

Results for CCOC(=O)CNc1ccc2c(c1)OCO2 ?
UBC13 polyUb: -34; PREPL inh: 15; Apaf1 inhib: 40*; UCH37 DUB inh: 3; Apaf-1 inh conf2: 19; Rh110 interf inh: 18

Results for COc1ccc(-c2cnnc(NN=Cc3ccc(O)c(O)c3)n2)cc1 ?
UCH37 DUB inh: 5

How did CCOc1cc(C=NNC(=O)CNc2cccc(C)c2)ccc1OC(=O)c1ccccc1 do in these assays?
UCH37 DUB inh: 2

How did CCCCCCOC(=O)C(C#N)c1nc2ccccc2nc1N1CCOCC1 (stereo not drawn) do in these assays?
UBC13 polyUb: -6; PREPL inh: 14; Apaf1 inhib: 21; UCH37 DUB inh: -10

How did O=C(CSc1nc2c(sc3ccccc32)c(=O)n1CCCN1CCCC1)NCC1CCCO1 (stereo not drawn) do in these assays?
UBC13 polyUb: -20; PREPL inh: 27; Apaf1 inhib: 16; UCH37 DUB inh: 2

Results for COc1ccc(-c2nnsc2N2C(=O)c3ccccc3C2=O)cc1 ?
UBC13 polyUb: -1; PREPL inh: 18; Apaf1 inhib: 3; UCH37 DUB inh: 4

What do the screens show for `CCN1/C(=C/c2ccc3cc(C)ccc3[n+]2CC)Sc2ccc3sccc3c21`?
UBC13 polyUb: inconclusive; PREPL inh: 39; Apaf1 inhib: 62*; UCH37 DUB inh: 10; Apaf-1 inh conf2: 60*; Rh110 interf inh: -9; Apaf1 inh interf: >100

Results for Cc1cc(N(CCO)CCO)ccc1N=Nc1cc(F)ccc1F ?
UBC13 polyUb: -348; PREPL inh: 14; Apaf1 inhib: 40*; UCH37 DUB inh: 6; Apaf-1 inh conf2: 22; Rh110 interf inh: 15

What do the screens show for `Cc1[nH]n(-c2ccccc2)c(=O)c1C(=O)c1ccc(Cl)cc1`?
UBC13 polyUb: -9; PREPL inh: 7; Apaf1 inhib: 10; UCH37 DUB inh: 5

Results for O=S(=O)(NN=Cc1ccc(N2CCOCC2)cc1)c1ccccc1 ?
UCH37 DUB inh: 4

Results for O=C(NCC(c1ccco1)N1CCCC1)c1cccc(S(=O)(=O)Nc2ccc(Br)cc2)c1 (stereo not drawn) ?
UBC13 polyUb: 37; PREPL inh: 0; Apaf1 inhib: 59*; UCH37 DUB inh: -5; Apaf-1 inh conf2: 42*; Rh110 interf inh: 10; Apaf1 inh interf: >100

What do the screens show for `COC(=O)CCC(=O)OC1(C)C(=O)C2=CN(Cc3ccc(OC)cc3)C(c3ccc(OC)cc3)=CC2=C(Br)C1=O` (stereo not drawn)?
UBC13 polyUb: -85; PREPL inh: 22; Apaf1 inhib: 30; UCH37 DUB inh: 1

How did CC1(C)CC(=O)c2c(-c3cccnc3)n[nH]c2C1 do in these assays?
UBC13 polyUb: 1; PREPL inh: 4; Apaf1 inhib: 43*; UCH37 DUB inh: 1; Apaf-1 inh conf2: 9; Rh110 interf inh: 1

How did CC(C)=CCC/C(C)=C/CNC(=O)C[C@H]1C[C@H](C(=O)N2CCOCC2)[C@@]2(C)c3[nH]c4ccc(Cl)cc4c3CCN2C1=O do in these assays?
Apaf1 inhib: 42*; UCH37 DUB inh: 1; Apaf-1 inh conf2: 27; Rh110 interf inh: 10

How did O=C1C(NS(=O)(=O)c2cccs2)=C(N2CCN(c3cccc(C(F)(F)F)c3)CC2)C(=O)c2ccccc21 do in these assays?
UBC13 polyUb: -58; PREPL inh: 40; Apaf1 inhib: 48*; UCH37 DUB inh: 3; Apaf-1 inh conf2: 26; Rh110 interf inh: 10

What do the screens show for `O=C(NN=C/C=C/c1ccc2c(c1)OCO2)C1COc2cc3ccccc3cc2O1` (stereo not drawn)?
UCH37 DUB inh: -4

Results for COc1ccc(-n2c(N)c(C(=O)NCC3CCCO3)c3nc4ccccc4nc32)c(OC)c1 (stereo not drawn) ?
UBC13 polyUb: -28; PREPL inh: 15; Apaf1 inhib: 66*; UCH37 DUB inh: -417; Apaf-1 inh conf2: 27; Rh110 interf inh: 12

How did C=CCN1C(=O)C(CC(=O)Nc2ccccc2)SC1=Nc1nccs1 (stereo not drawn) do in these assays?
UCH37 DUB inh: 0

Results for Cc1cc(/C=C2\SC(=O)N(C)C2=O)c(C)n1-c1ccc(O)cc1 ?
UBC13 polyUb: -7; PREPL inh: 16; Apaf1 inhib: 71*; UCH37 DUB inh: 3; Apaf-1 inh conf2: 18; Rh110 interf inh: 9

Results for COC(=O)c1ccc(C(=O)Nc2ccc(N)cc2N)cc1 ?
UBC13 polyUb: -16; PREPL inh: 17; Apaf1 inhib: 48*; UCH37 DUB inh: -6; Apaf-1 inh conf2: 13; Rh110 interf inh: 1

What do the screens show for `COc1ccccc1NC(=O)Nc1nc(CC(=O)Nc2ccc(F)cc2)cs1`?
UBC13 polyUb: 14; PREPL inh: 4; Apaf1 inhib: 19; UCH37 DUB inh: 2

What do the screens show for `Cc1ccc(NC(=O)CN2C(=O)S/C(=C/c3ccc(-c4cc(C(=O)O)ccc4C)o3)C2=O)cc1C`?
UBC13 polyUb: -21; PREPL inh: -4; Apaf1 inhib: 42*; UCH37 DUB inh: -2; Apaf-1 inh conf2: 38; Rh110 interf inh: 10

What do the screens show for `CCOc1cc(C=N/N=C2/NC(=O)C(CC(=O)O)S2)ccc1OCc1ccc(Cl)cc1Cl` (stereo not drawn)?
UCH37 DUB inh: 8

What do the screens show for `CN(CC(=O)Nc1ccc(Cl)cc1)C(=O)c1sccc1-c1ccccc1`?
UBC13 polyUb: 22; PREPL inh: 9; Apaf1 inhib: 46*; UCH37 DUB inh: 0; Apaf-1 inh conf2: 34; Rh110 interf inh: 6
